The results in this text go back to ChEMBL document CHEMBL2202957, “Redox potentials, laccase oxidation, and antilarval activities of substituted phenols” (2012).

Structures are written as SMILES. Active and inactive are the calls of the source. The rule behind the calls is not given here.

For orientation: kcat/Km means the turnover number divided by the Michaelis constant. For orientation: Km means the concentration of substrate that gives half-maximal velocity. What is called kcat is the number of substrate molecules converted per active site and unit of time at saturation.

Experiment [1] deals with Anopheles gambiae. Nature of the experiment: Antilarval activity against third-instar larvae of Anopheles gambiae assessed as mortality at 1000 ug/L after 72 hrs. The class given is functional. A digest of the protocol:
(§1)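 Third-instar larvae came from a laboratory An. gambiae colony originally from MR4. Groups of 12–15 larvae were held at 25°C in distilled water with larval food. Compound was added from an acetone or water stock to final 50 or 1000 μg/L, with a solvent-only control. Treatments and controls were run four times, and mortality was scored at 72 h.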

In experiment [2] the test system is Anopheles gambiae. Nature of the experiment: Antilarval activity against third-instar larvae of Anopheles gambiae assessed as mortality at 50 ug/L after 72 hrs. The format is functional. A digest of the protocol: as §1
The subject of experiment [3] is Trametes versicolor. Nature of the experiment: Inhibition of Trametes versicolor laccase.
For experiment [4], the system named is Trametes versicolor.
The subject of experiment [5] is Trametes versicolor. The source holds these as a separate data set.
Experiment [6] has as its system Anopheles gambiae. Nature of the experiment: Antilarval activity against third-instar larvae of Anopheles gambiae assessed as effect on cuticle development by microscopic analysis relative to control. The format is functional.
Another experiment concerns Culex pipiens molestus. Nature of the experiment: Antilarval activity against third-instar larvae of Culex molestus assessed as mortality at 100 ug/L after 72 hrs. The format is functional.
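For Km in this document: kinetic parameters for Trametes versicolor laccase, determined from a spectrophotometric readout.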
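For kcat/Km in this document: measured with the laccase enzyme of Trametes versicolor.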

Consider `COC1=CC(=O)C(N[C@@H](C)C(=O)OCc2ccccc2)=C(Cl)C1=O`, for which the figures for the Activity in the experiment on Anopheles gambiae [1] and in the experiment with Anopheles gambiae [2] were 6.66% and 5%, respectively.
Consider `O=Cc1cc(O)c(O)c(Cl)c1`, for which, in the experiment on Trametes versicolor [3], the inhibition entry was “inactive”. Also, the kcat/Km in the experiment on Trametes versicolor [4] was determined as 792000 M⁻¹ s⁻¹. Also, in the experiment on Trametes versicolor [5], the Km was 40 µM and the kcat is 31.7 s⁻¹.
Take `Oc1cc(O)c(Br)c(Cl)c1O`: the Activity in the experiment with Anopheles gambiae [1] amounted to 11.4%. Moreover, the Activity with Anopheles gambiae [2] is on record as 0%. For the same molecule, the inhibition result with Trametes versicolor [3] is “inactive”. For the same molecule, the catalytic efficiency (kcat/Km) with Trametes versicolor [4] was determined as 2.89e+06 M⁻¹ s⁻¹. For the same molecule, in the experiment on Trametes versicolor [5], the Km was 50 µM and the kcat turned out to be 145 s⁻¹.
In the case of `CC(C)=CCc1cc(C(C)(C)C)cc(C(C)(C)C)c1O`, in the experiment with Anopheles gambiae [6], the result was Active. In addition, the Activity is 60% in the experiment with Culex pipiens molestus, 98.3% in the experiment on Anopheles gambiae [1] and 98.1% in the experiment on Anopheles gambiae [2].
As to `CC1(C)CCc2cc(C(C)(C)C)cc(C(C)(C)C)c2O1`, the results for the Activity with Anopheles gambiae [1] and in the experiment with Anopheles gambiae [2] were 91.7% and 5.77%, respectively.
With `Nc1ccccc1N`, the kcat/Km in the experiment with Trametes versicolor [4] was found to be 40300 M⁻¹ s⁻¹. Further, in the experiment on Trametes versicolor [5], the Km came to 430 µM and the catalytic constant (kcat) stood at 17.3 s⁻¹.
Regarding `Cc1ccc(O)c(N)c1`, the inhibition entry in the experiment with Trametes versicolor [3] was “inactive”. Moreover, the kcat/Km with Trametes versicolor [4] was found to be 1.19e+06 M⁻¹ s⁻¹. In the experiment on Trametes versicolor [5], the Km worked out at 110 µM and the kcat stood at 131 s⁻¹.
In the same order, the values of `COc1cc(C=O)cc(Cl)c1O` are “inactive”, 47800 M⁻¹ s⁻¹, 2200 µM and 105 s⁻¹.
In the same order, the values of `COc1cc(O)c(O)c(Cl)c1Br` are “inactive”, 2.24e+06 M⁻¹ s⁻¹, 40 µM and 89.7 s⁻¹.
The corresponding values for `COc1c(O)cc(O)c(Br)c1Cl` are “inactive”, 1.37e+06 M⁻¹ s⁻¹, 70 µM and 96 s⁻¹.
`CC(C)(C)c1cc(C(C)(C)C=O)cc(C(C)(C)C)c1O`: the results for the Activity in the experiment on Anopheles gambiae [1] and in the experiment with Anopheles gambiae [2] were 65% and 0%, respectively.
In the same order, the values of `CC(C)(C)c1cc(C(C)(C)CO)cc(C(C)(C)C)c1O` are 46.7% and 0%.
The corresponding values for `CC(C)(C)c1cc(C(C)(C)CNCc2ccccc2)cc(C(C)(C)C)c1O.O=C(O)C(F)(F)F` are 7.7% and 3.71%.
In the case of `CC(C)(C)c1cc(C(C)(C)/C=N/O)cc(C(C)(C)C)c1O`, the values for the Activity in the experiment on Anopheles gambiae [1] and in the experiment with Anopheles gambiae [2] were 93.1% and 5.41%, respectively.
On to `Nc1ccc(C(=O)O)cc1O`, for which the inhibition result in the experiment with Trametes versicolor [3] was “inactive”. The kcat/Km in the experiment with Trametes versicolor [4] was 250000 M⁻¹ s⁻¹. Besides, in the experiment on Trametes versicolor [5], the Km was 170 µM and the turnover number (kcat) was found to be 42.5 s⁻¹.
As to `CC(C)(C)c1cc(C(C)(C)c2ccccc2)cc(C(C)(C)C)c1O`, the Activity in the experiment with Anopheles gambiae [1] was 100%; in the experiment on Anopheles gambiae [2], 93.3%.
For the molecule `Oc1ccc(O)cc1` [HYDROQUINONE], the Activity in the experiment with Anopheles gambiae [1] was determined as 5.38%; in the experiment on Anopheles gambiae [2], 1.25%. Besides, the kcat/Km in the experiment with Trametes versicolor [4] was found to be 594 M⁻¹ s⁻¹. In addition, the Michaelis-Menten constant (Km) with Trametes versicolor [5] turned out to be 20 µM. Also, the kcat with Trametes versicolor [5] was determined as 119 s⁻¹.
`Oc1ccccc1O`: the kcat/Km in the experiment on Trametes versicolor [4] was found to be 55800 M⁻¹ s⁻¹. In addition, in the experiment on Trametes versicolor [5], the Km is 600 µM and the kcat turned out to be 33.5 s⁻¹.
On to `Nc1cc(C(=O)O)ccc1O`, for which the inhibition result in the experiment on Trametes versicolor [3] is “inactive”. The kcat/Km in the experiment with Trametes versicolor [4] was 698000 M⁻¹ s⁻¹. Further, in the experiment with Trametes versicolor [5], the Km was 70 µM and the kcat is 48.8 s⁻¹.
The corresponding values for `COc1cc(O)c(Br)c(Cl)c1O` are “inactive”, 262000 M⁻¹ s⁻¹, 70 µM and 18.3 s⁻¹.
As to `CC(C)(C)c1cc(C(C)(C)C(=O)[O-])cc(C(C)(C)C)c1O.[Na+]`, the Activity in the experiment on Anopheles gambiae [1] worked out at 12.3%; with Anopheles gambiae [2] it was 5.5%.
Regarding `Nc1cc(CO)ccc1O`, the inhibition result in the experiment with Trametes versicolor [3] is “inactive”. In addition, the kcat/Km with Trametes versicolor [4] was 788000 M⁻¹ s⁻¹. Besides, in the experiment with Trametes versicolor [5], the Km amounted to 80 µM and the kcat is 63 s⁻¹.
As to `Nc1ccccc1O`, in the experiment on Trametes versicolor [4], the specificity constant (kcat/Km) is 197000 M⁻¹ s⁻¹. Further, in the experiment with Trametes versicolor [5], the Km was found to be 190 µM and the kcat was 37.5 s⁻¹.
Take `CC(C)(Br)C(=O)c1cc(C(C)(C)C)c(O)c(C(C)(C)C)c1`: the Activity is on record as 60% with Anopheles gambiae [1] and 0% in the experiment on Anopheles gambiae [2].
